Laboratory results taken from ChEMBL document CHEMBL3596101, “The Mechanism of Ca(2+) Movement in the Involvement of Baicalein-Induced Cytotoxicity in ZR-75-1 Human Breast Cancer Cells” (J Nat Prod, 2015).
Calls of active or inactive are those of the source. No cut-off for these calls is given here.

Tests used:
ZR-75-1 [1] = experiment: Increase in intracellular Ca2+ level in human ZR-75-1 cells at 40 uM treated for 25 secs by fura-2-AM dye-based spectrofluorophotometric analysis in presence of Ca2+ containing medium (reference value: 50 +/- 3 nM); type: functional
Outline: (§1)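 Fura-2-loaded ZR-75-1 cells (0.5 million per 1 mL, stirred, 25 °C) in Ca2+-containing or Ca2+-free medium. Compound added at 25 s. 340/380 nm excitation, 510 nm emission at 1 s intervals, calibrated to nM. Concentration-response from baseline-subtracted area under curve (25–250 s) as % of 50 μM response in Ca2+ medium. EC50 from Hill fit. Three experiments.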

ZR-75-1 [2] = experiment: Increase in intracellular Ca2+ level in human ZR-75-1 cells treated for 25 secs by fura-2-AM dye-based spectrofluorophotometric analysis in presence of Ca2+ containing medium; type: functional, cell-based; outline: as §1
ZR-75-1 [3] = experiment: Increase in intracellular Ca2+ level in human ZR-75-1 cells at 40 uM treated for 25 secs by fura-2-AM dye-based spectrofluorophotometric analysis in presence of Ca2+-free medium (reference value: 50 +/- 2 nM); type: functional; outline: as §1
ZR-75-1 [4] = experiment: Increase in intracellular Ca2+ level in human ZR-75-1 cells treated for 25 secs by fura-2-AM dye-based spectrofluorophotometric analysis in presence of Ca2+-free medium; type: functional, cell-based; outline: as §1
[5] = Cytotoxicity against human ZR-75-1 cells assessed as cell viability at 50 uM measured 20 mins post intracellular Ca2+ level detection by trypan blue exclusion assay relative to control; type: cell-based; conditions: read-out: Activity
Outline: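 Fura-2-loaded ZR-75-1 cells were held in the fluorescence cuvette with 50 μM compound. Viability was scored by trypan blue exclusion after 20 min of fluorescence recording.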

ZR-75-1 [6] = experiment: Induction of Ca2+ influx in human ZR-75-1 cells at 40 uM by measuring Mn2+ quenching of fura-2-AM for 200 secs by spectrofluorophotometric analysis in presence of Ca2+ containing medium; type: functional, cell-based
Outline: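 Mn2+ quench assay: 50 μM MnCl2 added to fura-2-loaded ZR-75-1 cells in Ca2+-containing medium 1 min before recording. Excitation 360 nm (Ca2+-insensitive), emission 510 nm, 1 s intervals, 25 °C. Compound (40 μM) added during the trace, recorded up to 200 s. Arbitrary units, three experiments.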

ZR-75-1 [7] = experiment: Increase in intracellular Ca2+ level in human ZR-75-1 cells at 40 uM measured every 150 secs by fura-2-AM dye-based spectrofluorophotometric analysis in presence of Ca2+ containing medium with store-operated Ca2+ channel blocker 2-APB; type: functional, cell-based
Outline: (§2)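 In Ca2+-containing medium (2 mM CaCl2), 2-APB (30 μM) or GF109203X (2 μM) was added 1 min before 40 μM compound to fura-2-loaded ZR-75-1 cells at 25 °C. Response = net area under curve over a 150 s interval, as % of compound alone. Mean ± SEM, n=3.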

ZR-75-1 [8] = experiment: Increase in intracellular Ca2+ level in human ZR-75-1 cells at 40 uM measured every 150 secs by fura-2-AM dye-based spectrofluorophotometric analysis in presence of Ca2+ containing medium with PKC inhibitor GF109203X; type: functional, cell-based; outline: as §2
ZR-75-1 [9] = experiment: Increase in intracellular Ca2+ level in human ZR-75-1 cells at 40 uM measured every 150 secs by fura-2-AM dye-based spectrofluorophotometric analysis in presence of Ca2+ free medium with PKC inhibitor GF109203X; type: functional, cell-based
Outline: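 In Ca2+-free medium, GF109203X (2 μM) was added 1 min before 40 μM compound to fura-2-loaded ZR-75-1 cells in a 25 °C cuvette. Response = net area under curve as % of compound alone. Three experiments.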

ZR-75-1 [10] = experiment: Induction of apoptosis in human ZR-75-1 cells assessed as late apoptotic cells at 40 uM after 24 hrs by annexin V-FITC/propidium iodide staining-based flow cytometric analysis (reference value: 2.53%); type: functional
Outline: (§3)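 ZR-75-1 cells exposed to 20–40 μM compound for 24 h, with 5 μM BAPTA-AM or NAC added first where indicated. Cells stained with Alexa Fluor 488 annexin V/PI for 15 min, at least 20000 cells analysed by flow cytometry (488 nm excitation, 530/575 nm filters). Early = annexin V+/PI−, late = annexin V+/PI+. Three independent biological replicates.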

ZR-75-1 [11] = experiment: Induction of apoptosis in human ZR-75-1 cells assessed as early apoptotic cells at 40 uM after 24 hrs by annexin V-FITC/propidium iodide staining-based flow cytometric analysis (reference value: 6.84%); type: functional; outline: as §3
ZR-75-1 [12] = experiment: Induction of apoptosis in human ZR-75-1 cells assessed as late apoptotic cells at 30 uM after 24 hrs by annexin V-FITC/propidium iodide staining-based flow cytometric analysis (reference value: 2.53%); type: functional; outline: as §3
ZR-75-1 [13] = experiment: Induction of apoptosis in human ZR-75-1 cells assessed as early apoptotic cells at 30 uM after 24 hrs by annexin V-FITC/propidium iodide staining-based flow cytometric analysis (reference value: 6.84%); type: functional; outline: as §3
ZR-75-1 [14] = experiment: Increase in intracellular Ca2+ level in human ZR-75-1 cells at 40 uM treated for 90 secs post PLC inhibitor U73122 and ATP addition by fura-2-AM dye-based spectrofluorophotometric analysis in presence of Ca2+ free medium; type: functional, cell-based
Outline: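 Performed in Ca2+-free medium with fura-2-loaded ZR-75-1 cells. Response expressed relative to 40 μM compound alone (100%). Three experiments.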

ZR-75-1 [15] = experiment: Inhibition of endoplasmic reticulum Ca2+ pump inhibitor thapsigargin-induced intracellular Ca2+ increase in human ZR-75-1 cells at 40 uM pretreated with compound followed by thapsigargin induction in presence of Ca2+ free medium; type: functional, cell-based
Outline: (§4)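 ZR-75-1 cells loaded with 2 μM fura-2-AM for 30 min at 25 °C, then suspended in Ca2+-free medium (pH 7.4; 0.3 mM EGTA, 3 mM MgCl2). Stirred cuvette at 25 °C. Thapsigargin (1 μM) or BHQ (50 μM) given before or after 40 μM compound. Excitation 340/380 nm, emission 510 nm, read at 1 s intervals. [Ca2+]i calibrated with Triton X-100/CaCl2 then EGTA.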

ZR-75-1 [16] = experiment: Change in endoplasmic reticulum Ca2+ pump inhibitor thapsigargin-induced intracellular Ca2+ increase in human ZR-75-1 cells at 40 uM pretreated with thapsigargin followed by compound addition in presence of Ca2+ free medium; type: functional, cell-based; outline: as §4
ZR-75-1 [17] = experiment: Effect on endoplasmic reticulum Ca2+ pump inhibitor BHQ-induced intracellular Ca2+ increase in human ZR-75-1 cells at 40 uM pretreated with BHQ followed by compound addition in presence of Ca2+ free medium; type: functional, cell-based; outline: as §4
ZR-75-1 [18] = experiment: Inhibition of endoplasmic reticulum Ca2+ pump inhibitor BHQ-induced intracellular Ca2+ increase in human ZR-75-1 cells at 40 uM pretreated with compound followed by BHQ induction in presence of Ca2+ free medium; type: functional, cell-based; outline: as §4
ZR-75-1 [19] = experiment: Induction of luminal endoplasmic reticulum Ca2+ increases in human ZR-75-1 cells assessed as ratio of Ca2+ level at 40 uM by Mag-fura-2 dye-based fluorescence assay (reference value: 0.67 +/- 0.02); type: functional
Outline: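 ZR-75-1 cells loaded with 2 μM Mag-fura-2-AM for 45 min at 37 °C, permeabilized 2 min with […] digitonin in high-K+ intracellular buffer (pH 7.2). Perfused with 0.2 mM Mg-ATP, free Ca2+ clamped at 170 nM. Ratio calibrated with ionomycin plus Ca2+ or EGTA, Kd 53 μM. Control versus 40 μM compound.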

ZR-75-1 [20] = experiment: Induction of apoptosis in human ZR-75-1 cells assessed as late apoptotic cells at 20 uM after 24 hrs by annexin V-FITC/propidium iodide staining-based flow cytometric analysis (reference value: 2.53%); type: functional; outline: as §3

O=c1cc(-c2ccccc2)oc2cc(O)c(O)c(O)c12 [BAICALEIN]
Activity (ZR-75-1 [1]): 220 nM | Activity (ZR-75-1 [2]): Dose-dependent effect | EC50 (ZR-75-1 [2]): 25 µM | Activity (ZR-75-1 [3]): 103 nM | EC50 (ZR-75-1 [4]): 35 µM | viability at 20 min, 50 µM [5]: 95% | Activity (ZR-75-1 [6]): Active | Activity (ZR-75-1 [7]): inactive | Activity (ZR-75-1 [8]): inactive | Activity (ZR-75-1 [9]): inactive | Activity (ZR-75-1 [10]): 6.32% | Activity (ZR-75-1 [11]): 55.96% | Activity (ZR-75-1 [12]): 1.96% | Activity (ZR-75-1 [13]): 50.72% | Activity (ZR-75-1 [14]): inactive | inhibition (ZR-75-1 [15]): Active | Activity (ZR-75-1 [16]): inactive | Activity (ZR-75-1 [17]): inactive | inhibition (ZR-75-1 [18]): Active | Ratio (ZR-75-1 [19]): 0.875 | Activity (ZR-75-1 [20]): 2.36%
